Test results taken from ChEMBL document CHEMBL5260830, “Breakthroughs in neuroactive steroid drug discovery” (Bioorg Med Chem Lett, 2018).
In brackets after ≈: the same amount, converted by molar mass.

How the values were obtained:
[1] = biological target: T1, GABA-A receptor; alpha-1/beta-2/gamma-2 (Homo sapiens, UniProt P14867+P18507+P47870); experiment: Positive allosteric modulation of human GABAA alpha1beta2gamma2 receptor expressed in Xenopus laevis oocytes by two-microelectrode voltage-clamp assay; assay type: cell-based, Oocyte
T1 sequence (P14867 whole entry): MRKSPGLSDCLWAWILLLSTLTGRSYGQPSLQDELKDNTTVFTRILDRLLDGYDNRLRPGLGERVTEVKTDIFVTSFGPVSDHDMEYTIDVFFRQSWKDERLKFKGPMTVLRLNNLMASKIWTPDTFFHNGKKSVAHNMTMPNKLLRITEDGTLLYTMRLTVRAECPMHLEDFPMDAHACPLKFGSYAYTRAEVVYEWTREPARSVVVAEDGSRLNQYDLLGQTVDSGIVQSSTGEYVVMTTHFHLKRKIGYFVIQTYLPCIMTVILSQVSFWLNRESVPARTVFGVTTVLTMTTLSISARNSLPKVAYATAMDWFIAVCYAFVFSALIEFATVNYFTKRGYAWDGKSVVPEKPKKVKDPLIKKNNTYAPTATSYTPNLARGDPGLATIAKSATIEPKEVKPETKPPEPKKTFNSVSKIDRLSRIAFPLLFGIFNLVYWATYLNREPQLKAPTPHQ
T1 sequence (P47870 whole entry): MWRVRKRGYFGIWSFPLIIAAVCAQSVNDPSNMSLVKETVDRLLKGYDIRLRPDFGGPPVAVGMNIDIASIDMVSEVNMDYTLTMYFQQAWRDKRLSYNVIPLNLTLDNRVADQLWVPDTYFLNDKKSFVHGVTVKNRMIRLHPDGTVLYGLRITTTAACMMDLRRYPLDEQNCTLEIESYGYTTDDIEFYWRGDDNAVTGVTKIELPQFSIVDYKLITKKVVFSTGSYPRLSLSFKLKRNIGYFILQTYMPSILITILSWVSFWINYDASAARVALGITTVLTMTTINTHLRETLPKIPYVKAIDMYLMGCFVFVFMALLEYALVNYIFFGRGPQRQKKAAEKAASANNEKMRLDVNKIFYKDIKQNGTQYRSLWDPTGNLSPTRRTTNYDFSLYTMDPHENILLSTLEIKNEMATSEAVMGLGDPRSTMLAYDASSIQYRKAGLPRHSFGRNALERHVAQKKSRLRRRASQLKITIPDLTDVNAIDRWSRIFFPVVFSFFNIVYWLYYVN
T1 sequence (P18507 whole entry): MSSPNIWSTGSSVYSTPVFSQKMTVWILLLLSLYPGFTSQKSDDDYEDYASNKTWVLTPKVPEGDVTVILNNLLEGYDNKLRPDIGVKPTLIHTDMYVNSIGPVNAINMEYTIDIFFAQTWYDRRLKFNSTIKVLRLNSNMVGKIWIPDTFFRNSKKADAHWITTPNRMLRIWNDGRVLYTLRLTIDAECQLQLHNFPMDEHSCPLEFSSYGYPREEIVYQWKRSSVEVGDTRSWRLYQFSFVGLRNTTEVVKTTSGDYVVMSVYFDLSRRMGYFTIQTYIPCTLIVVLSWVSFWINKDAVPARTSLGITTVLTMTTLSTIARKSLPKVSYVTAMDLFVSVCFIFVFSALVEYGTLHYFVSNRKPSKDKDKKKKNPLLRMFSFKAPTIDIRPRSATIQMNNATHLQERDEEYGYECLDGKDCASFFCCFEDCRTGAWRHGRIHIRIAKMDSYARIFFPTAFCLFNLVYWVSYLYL
Method in brief: (§1)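 PAM activity measured as EC50 in Xenopus oocytes expressing α1β2γ2L or α2β1γ2L GABAA receptors.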

[2] = biological target: T2, Gamma-aminobutyric acid receptor subunit alpha-2/beta-1/gamma-2 (Homo sapiens, UniProt P18505+P18507+P47869); experiment: Positive allosteric modulation of human GABAA alpha2beta1gamma2 receptor expressed in Xenopus laevis oocytes by two-microelectrode voltage-clamp assay; assay type: cell-based, Oocyte; method in brief: as §1
T2 sequence (P18507 whole entry): T1 sequence (P18507 whole entry)
T2 sequence (P18505 whole entry): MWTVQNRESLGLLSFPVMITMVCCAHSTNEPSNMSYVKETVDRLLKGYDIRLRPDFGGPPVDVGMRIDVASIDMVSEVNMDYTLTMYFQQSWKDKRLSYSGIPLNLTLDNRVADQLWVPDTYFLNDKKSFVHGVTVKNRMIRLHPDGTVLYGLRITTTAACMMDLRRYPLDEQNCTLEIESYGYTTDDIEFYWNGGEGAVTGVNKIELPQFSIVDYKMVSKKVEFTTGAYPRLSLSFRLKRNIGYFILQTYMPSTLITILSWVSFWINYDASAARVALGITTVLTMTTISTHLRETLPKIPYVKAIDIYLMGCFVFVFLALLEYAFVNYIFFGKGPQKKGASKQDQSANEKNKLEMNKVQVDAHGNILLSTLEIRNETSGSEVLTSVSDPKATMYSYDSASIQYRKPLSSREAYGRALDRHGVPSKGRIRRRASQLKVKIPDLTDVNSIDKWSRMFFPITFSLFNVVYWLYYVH
T2 sequence (P47869 whole entry): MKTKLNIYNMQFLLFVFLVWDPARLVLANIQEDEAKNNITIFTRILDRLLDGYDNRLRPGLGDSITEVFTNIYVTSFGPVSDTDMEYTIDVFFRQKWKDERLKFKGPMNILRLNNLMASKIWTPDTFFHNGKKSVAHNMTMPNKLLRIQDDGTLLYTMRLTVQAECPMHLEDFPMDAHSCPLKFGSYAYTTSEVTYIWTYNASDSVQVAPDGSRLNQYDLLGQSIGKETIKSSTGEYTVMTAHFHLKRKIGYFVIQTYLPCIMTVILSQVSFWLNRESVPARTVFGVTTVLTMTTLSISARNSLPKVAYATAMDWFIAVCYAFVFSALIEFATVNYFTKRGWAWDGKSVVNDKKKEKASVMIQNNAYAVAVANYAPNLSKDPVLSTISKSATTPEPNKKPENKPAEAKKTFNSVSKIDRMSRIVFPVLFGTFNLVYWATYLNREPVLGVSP

[3] = Solubility of the compound in 45% HPbetaCD; assay type: physicochemical
[4] = Oral availability in rat 3 mg/kg, po; assay type: ADME, organism-based; details: in vivo
Method in brief: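 Rat oral bioavailability from dosing at 3 mg/kg p.o. and 1 mg/kg i.v.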

[5] = species on record: Mus musculus; experiment: Anxiolytic activity in mouse assessed as increase in time spent in open arm by elevated plus maze test; assay type: functional; details: read-out: MED
Method in brief: (§2)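 Mice were dosed orally. Anxiolytic activity was tested in the elevated plus maze and reported as minimum effective dose. Anticonvulsant activity was tested against pentylenetetrazole-induced seizures and reported as ED50. Therapeutic indices were given for the anxiolytic and anticonvulsant read-outs against a preliminary mouse safety measure.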

[6] = test system: Mus musculus; experiment: Anticonvulsant activity in PTZ induced mouse administered orally; assay type: functional; details: route po; method in brief: as §2
[7] = Therapeutic index, ratio of AD50 for mouse to MED for anxiolytic activity in mouse assessed as increase in time spent in open arm by elevated plus maze test; assay type: toxicity; details: read-out: TI; method in brief: as §2
[8] = Therapeutic index, ratio of AD50 for mouse to ED50 for anticonvulsant activity in PTZ induced mouse administered orally; assay type: toxicity; details: in vivo, route po, read-out: TI; method in brief: as §2
[9] = species on record: Mus musculus; experiment: Anticonvulsant activity in 6-Hz induced seizure mouse model assessed as protection against 6-Hz induced seizure; assay type: functional
Method in brief: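 Tonic currents recorded from voltage-clamped ([…]) dentate gyrus granule cells of wild-type female mice. Value is fold potentiation of the mean normalized tonic response to 1 µM GABA, from four to eight cells per steroid and concentration. Anticonvulsant ED50 determined in the mouse 6-Hz psychomotor seizure model.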

[10] = biological target: GABA-A receptor; anion channel (Homo sapiens) (UniProt P14867+P47870+P18507+P28472+P48169+Q99928+Q9UN88+P34903+O00591+O14764+Q8N1C3+P18505+P78334+P47869+P31644+Q16445); experiment: Potentiation of NAS mediated GABA (unknown origin) tonic effect assessed as fold potentiation; assay type: protein-complex assay; details: filed as activator
[11] = Brain concentration in mouse at 10 mg/kg po measured after 30 mins; assay type: ADME, organism-based; details: read-out: Ct
Method in brief: (§3)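 Mice were given oral doses of 3, 10 or 30 mg/kg, with a vehicle group. Pentylenetetrazole was used to induce seizures. Percentages of animals with clonic seizure, tonic seizure and death were recorded. Plasma (ng/mL) and brain (ng/g) concentrations were measured in samples collected 30 min after administration.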

[12] = Brain concentration in mouse at 30 mg/kg po measured after 30 mins; assay type: ADME, organism-based; details: read-out: Ct; method in brief: as §3
[13] = Plasma concentration in mouse at 30 mg/kg, po measured after 30 mins; assay type: ADME, organism-based; method in brief: as §3
[14] = Brain concentration in mouse at 3 mg/kg po measured after 30 mins; assay type: ADME, organism-based; details: read-out: Ct; method in brief: as §3
[15] = Plasma concentration in mouse at 3 mg/kg, po measured after 30 mins; assay type: ADME, organism-based; method in brief: as §3
[16] = Plasma concentration in mouse at 10 mg/kg, po measured after 30 mins; assay type: ADME, organism-based; method in brief: as §3
[17] = test system: Mus musculus; experiment: Anticonvulsant activity in PTZ induced mouse assessed as reduction in clonic seizure at 10 mg/kg,po (reference value: 100%); assay type: functional; parameters: scale not given: the % may be the effect or the level left; method in brief: as §3
[18] = test system: Mus musculus; experiment: Anticonvulsant activity in PTZ induced mouse assessed as animal death at 3 mg/kg,po (reference value: 80%); assay type: functional; method in brief: as §3
[19] = test system: Mus musculus; experiment: Anticonvulsant activity in PTZ induced mouse assessed as reduction in tonic seizure at 3 mg/kg,po (reference value: 80%); assay type: functional; parameters: scale not given: the % may be the effect or the level left; method in brief: as §3
[20] = test system: Mus musculus; experiment: Anticonvulsant activity in PTZ induced mouse assessed as reduction in clonic seizure at 3 mg/kg,po (reference value: 100%); assay type: functional; parameters: scale not given: the % may be the effect or the level left; method in brief: as §3
[21] = test system: Rattus norvegicus; experiment: Neuroprotective activity against transient middle cerebral artery occlusion induced cerebral infraction Sprague-Dawley rat model assessed as decrease in cerebral infraction volume at 12 mg/kg, ip and measured after 7 days by TTC staining based assay; assay type: functional; parameters: scale not given: the % may be the effect or the level left; details: time 7 day
[22] = Inhibition of NMDA current in Sprague-Dawley rat Cortical neuron; assay type: functional, cell-based; details: cortical neurone
[23] = Inhibition of NMDA induced calcium increase in Sprague-Dawley rat Cortical neuron; assay type: functional, cell-based, Cortical neurone

`C[C@@]1(O)CC[C@@]2(C)[C@@H](CC[C@@H]3[C@@H]2CC[C@]2(C)[C@@H](c4cc(CO)on4)CC[C@@H]32)C1` showed an EC50 [1] of 1200 nM, an EC50 [2] of 200 nM and a solubility [3] of 52 mM (≈ 20.2 mg/mL). The bioavailability [4] was 77%, the minimal effective dose [5] was ≤ 0.3 mg/kg and the ED50 [6] was 6 mg/kg. For the same compound, the selectivity ratio [7] was ≥ 127 and the selectivity ratio [8] was 6.

`CC(=O)[C@H]1CC[C@H]2[C@@H]3CC[C@H]4C[C@](C)(O)CC[C@]4(C)[C@H]3CC[C@]12C` [GANAXOLONE] showed an ED50 [9] of 1.5 mg/kg, a fold change (FC) [10] of 3.47 and an EC50 [1] of 200 nM. For the same compound, the EC50 [2] was 100 nM, the solubility [3] was 20 mM (≈ 6.65 mg/mL) and the minimal effective dose [5] was 20 mg/kg. The ED50 [6] was 23 mg/kg, the selectivity ratio [7] was 3.3 and the selectivity ratio [8] was 3.

Compound `C[C@@]1(O)CC[C@H]2[C@H](CC[C@@H]3[C@@H]2CC[C@]2(C)[C@@H](C(=O)Cn4nccn4)CC[C@@H]32)C1` has a concentration at 0.5 h [11] of 773 ng/g, a concentration at 0.5 h [12] of 1960 ng/g and a concentration at 0.5 h [13] of 1690 ng/mL. For the same compound, the concentration at 0.5 h [14] was 87 ng/g, the concentration at 0.5 h [15] was 87 ng/mL and the concentration at 0.5 h [16] was 703 ng/mL. The Activity [17] was 20%, the Activity [18] was 30% and the Activity [19] was 40%. It also gave an Activity [20] of 90%.

Compound `C=C(C)CC[C@@H](C)[C@H]1CC[C@H]2[C@@H]3C[C@@H](O)[C@@]4(O)C[C@H](O)CC[C@]4(CO)[C@H]3CC[C@]12C` has an Activity [21] of 30%, an IC50 [22] of 10.3 µM and an IC50 ([23]; Rattus norvegicus, Sprague-Dawley, Cortical neurone) of 7.8 µM. For the same compound, the IC50 ([23]; cortical neurone) was 10.3 µM.
